In ChEMBL document CHEMBL1944580, “Synthesis of novel sulfonamide-1,2,4-triazoles, 1,3,4-thiadiazoles and 1,3,4-oxadiazoles, as potential antibacterial and antifungal agents. Biological evaluation and conformational analysis studies” (2012):
Values after ≈ are worked out from the molar mass of the structure shown.

Tests used:
[1] = test system: Bacillus cereus; experiment: Antibacterial activity against Bacillus cereus clinical isolate after 24 hrs by micro dilution method; assay type: functional
Outline: (§1)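 Microdilution MIC in 96-well plates. Bacterial suspensions adjusted in sterile saline to 1.0 × 10^5 CFU/ml, giving 1.0 × 10^4 cfu per well in LB broth. Compounds tested at up to 1 mg/ml. Plates incubated 24 h. MIC taken as the lowest concentration with no visible growth under a binocular microscope. OD at 655 nm was also read against a blank and the positive control. Streptomycin and ampicillin were the positive controls.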

[2] = test system: Enterobacter cloacae; experiment: Antibacterial activity against Enterobacter cloacae human isolate after 24 hrs by micro dilution method; assay type: functional; outline: as §1
[3] = test system: Enterobacter cloacae; experiment: Antibacterial activity against Enterobacter cloacae human isolate treated for 24 hrs followed by sub-cultivated for 72 hrs by micro dilution method; assay type: functional
Outline: (§2)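 2 µl from each well was serially subcultured into 100 µl fresh broth per well and incubated a further 72 h. MBC is the lowest concentration with no visible growth, taken as 99.5% killing of the original inoculum. Streptomycin and ampicillin were the positive controls.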

[4] = test system: Aspergillus flavus; experiment: Antifungal activity against Aspergillus flavus ATCC 9643 treated for 72 hrs followed by sub-cultivated for 5 days by serial dilution method; assay type: functional
Outline: (§3)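 MFC obtained after the 72 h, 28 °C malt-broth microdilution (spore inoculum about 1.0 × 10^5 per well, compounds from 1 mg/ml DMSO). 2 µl was serially subcultured into 100 µl broth per well and incubated a further 5 days at 28 °C. MFC is the lowest concentration with no visible growth, taken as 99.5% killing of the original inoculum.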

[5] = test system: Pseudomonas aeruginosa; experiment: Antibacterial activity against Pseudomonas aeruginosa ATCC 27853 after 24 hrs by micro dilution method; assay type: functional; details: ATCC 27853, 24 h; outline: as §1
[6] = test system: Trichoderma viride; experiment: Antifungal activity against Trichoderma viride IAM 5061 treated for 72 hrs followed by sub-cultivated for 5 days by serial dilution method; assay type: functional; outline: as §3
[7] = test system: Micrococcus flavus; experiment: Antibacterial activity against Micrococcus flavus ATCC 10240 after 24 hrs by micro dilution method; assay type: functional; details: ATCC 10240, 24 h; outline: as §1
[8] = test system: Listeria monocytogenes; experiment: Antibacterial activity against Listeria monocytogenes NCTC 7973 after 24 hrs by micro dilution method; assay type: functional; details: NCTC 7973, 24 h; outline: as §1
[9] = test system: Fulvia fulva; experiment: Antifungal activity against Fulvia fulva after 72 hrs by serial dilution method; assay type: functional
Outline: (§4)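 Modified microdilution MIC. Spores were washed from malt agar cultures with sterile 0.85% saline containing 0.1% Tween 80 and adjusted to about 1.0 × 10^5 per 100 µl well in malt broth. Compounds were dissolved in DMSO (1 mg/ml). Plates incubated 72 h at 28 °C. MIC is the lowest concentration with no visible growth under a binocular microscope. Bifonazole and ketoconazole were the references.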

[10] = test system: Fulvia fulva; experiment: Antifungal activity against Fulvia fulva treated for 72 hrs followed by sub-cultivated for 5 days by serial dilution method; assay type: functional; outline: as §3
[11] = test system: Escherichia coli; experiment: Antibacterial activity against Escherichia coli ATCC 35210 after 24 hrs by micro dilution method; assay type: functional; details: ATCC 35210, 24 h; outline: as §1
[12] = test system: Aspergillus versicolor; experiment: Antifungal activity against Aspergillus versicolor ATCC 11730 after 72 hrs by serial dilution method; assay type: functional; details: ATCC 11730, 72 h; outline: as §4
[13] = test system: Aspergillus niger; experiment: Antifungal activity against Aspergillus niger ATCC 6275 treated for 72 hrs followed by sub-cultivated for 5 days by serial dilution method; assay type: functional; outline: as §3
[14] = test system: Penicillium ochrochloron; experiment: Antifungal activity against Penicillium ochrochloron ATCC 9112 treated for 72 hrs followed by sub-cultivated for 5 days by serial dilution method; assay type: functional; outline: as §3
[15] = test system: Bacillus cereus; experiment: Antibacterial activity against Bacillus cereus clinical isolate treated for 24 hrs followed by sub-cultivated for 72 hrs by micro dilution method; assay type: functional; outline: as §2
[16] = test system: Aspergillus niger; experiment: Antifungal activity against Aspergillus niger ATCC 6275 after 72 hrs by serial dilution method; assay type: functional; details: ATCC 6275, 72 h; outline: as §4
[17] = test system: Talaromyces funiculosus; experiment: Antifungal activity against Penicillium funiculosum ATCC 36839 treated for 72 hrs followed by sub-cultivated for 5 days by serial dilution method; assay type: functional; outline: as §3
[18] = test system: Aspergillus fumigatus; experiment: Antifungal activity against Aspergillus fumigatus human isolate after 72 hrs by serial dilution method; assay type: functional; outline: as §4
[19] = test system: Micrococcus flavus; experiment: Antibacterial activity against Micrococcus flavus ATCC 10240 treated for 24 hrs followed by sub-cultivated for 72 hrs by micro dilution method; assay type: functional; outline: as §2
[20] = test system: Staphylococcus aureus; experiment: Antibacterial activity against Staphylococcus aureus ATCC 6538 after 24 hrs by micro dilution method; assay type: functional; details: ATCC 6538, 24 h; outline: as §1
[21] = test system: Salmonella typhimurium; experiment: Antibacterial activity against Salmonella Typhimurium ATCC 13311 treated for 24 hrs followed by sub-cultivated for 72 hrs by micro dilution method; assay type: functional, Salmonella enterica subsp. enterica serovar Typhimurium; details: Salmonella enterica; outline: as §2
[22] = test system: Listeria monocytogenes; experiment: Antibacterial activity against Listeria monocytogenes NCTC 7973 treated for 24 hrs followed by sub-cultivated for 72 hrs by micro dilution method; assay type: functional; outline: as §2
[23] = test system: Penicillium ochrochloron; experiment: Antifungal activity against Penicillium ochrochloron ATCC 9112 after 72 hrs by serial dilution method; assay type: functional; details: ATCC 9112, 72 h; outline: as §4
[24] = test system: Staphylococcus aureus; experiment: Antibacterial activity against Staphylococcus aureus ATCC 6538 treated for 24 hrs followed by sub-cultivated for 72 hrs by micro dilution method; assay type: functional; outline: as §2
[25] = test system: Trichoderma viride; experiment: Antifungal activity against Trichoderma viride IAM 5061 after 72 hrs by serial dilution method; assay type: functional; details: IAM 5061, 72 h; outline: as §4
[26] = test system: Aspergillus flavus; experiment: Antifungal activity against Aspergillus flavus ATCC 9643 after 72 hrs by serial dilution method; assay type: functional; details: ATCC 9643, 72 h; outline: as §4
[27] = test system: Salmonella typhimurium; experiment: Antibacterial activity against Salmonella Typhimurium ATCC 13311 after 24 hrs by micro dilution method; assay type: functional, Salmonella enterica subsp. enterica serovar Typhimurium; details: Salmonella enterica, ATCC 13311, 24 h; outline: as §1
[28] = test system: Aspergillus versicolor; experiment: Antifungal activity against Aspergillus versicolor ATCC 11730 treated for 72 hrs followed by sub-cultivated for 5 days by serial dilution method; assay type: functional; outline: as §3
[29] = test system: Escherichia coli; experiment: Antibacterial activity against Escherichia coli ATCC 35210 treated for 24 hrs followed by sub-cultivated for 72 hrs by micro dilution method; assay type: functional; outline: as §2
[30] = test system: Aspergillus fumigatus; experiment: Antifungal activity against Aspergillus fumigatus human isolate treated for 72 hrs followed by sub-cultivated for 5 days by serial dilution method; assay type: functional; outline: as §3
[31] = test system: Talaromyces funiculosus; experiment: Antifungal activity against Penicillium funiculosum ATCC 36839 after 72 hrs by serial dilution method; assay type: functional; details: ATCC 36839, 72 h; outline: as §4
[32] = test system: Pseudomonas aeruginosa; experiment: Antibacterial activity against Pseudomonas aeruginosa ATCC 27853 treated for 24 hrs followed by sub-cultivated for 72 hrs by micro dilution method; assay type: functional; outline: as §2

MIC [1] | MIC [2] | MIC [5] | MIC [7] | MIC [8] | MIC [9] | MIC [11] | MIC [12] | MIC [16] | MIC [18] | MIC [20] | Compound | MBC [3] | MFC [4] | MFC [6] | MFC [10] | MFC [13] | MFC [14] | MBC [15] | MFC [17] | MBC [19] | other results
250 µM (≈ 99.6 µg/mL) | 500 µM (≈ 199 µg/mL) | 380 µM (≈ 151 µg/mL) | 630 µM (≈ 251 µg/mL) | 380 µM (≈ 151 µg/mL) | 250 µM (≈ 99.6 µg/mL) | 130 µM (≈ 51.8 µg/mL) | 130 µM (≈ 51.8 µg/mL) | 130 µM (≈ 51.8 µg/mL) | 250 µM (≈ 99.6 µg/mL) | 250 µM (≈ 99.6 µg/mL) | CCCCn1c(Cc2cc(OC)c(OC)cc2S(=O)(=O)N(C)C)n[nH]c1=O | 760 µM (≈ 303 µg/mL) | 380 µM (≈ 151 µg/mL) | 60 µM (≈ 23.9 µg/mL) | 250 µM (≈ 99.6 µg/mL) | 380 µM (≈ 151 µg/mL) | 380 µM (≈ 151 µg/mL) | 760 µM (≈ 303 µg/mL) | 250 µM (≈ 99.6 µg/mL) | 630 µM (≈ 251 µg/mL) | MBC [21]: 760 µM (≈ 303 µg/mL); MBC [22]: 380 µM (≈ 151 µg/mL); MIC [23]: 130 µM (≈ 51.8 µg/mL); MBC [24]: 500 µM (≈ 199 µg/mL); MIC [25]: 30 µM (≈ 12 µg/mL); MIC [26]: 130 µM (≈ 51.8 µg/mL); MIC [27]: 500 µM (≈ 199 µg/mL); MFC [28]: 380 µM (≈ 151 µg/mL); MBC [29]: 250 µM (≈ 99.6 µg/mL); MFC [30]: 250 µM (≈ 99.6 µg/mL); MIC [31]: 130 µM (≈ 51.8 µg/mL); MBC [32]: 380 µM (≈ 151 µg/mL)
250 µM (≈ 99.6 µg/mL) | 250 µM (≈ 99.6 µg/mL) | 390 µM (≈ 155 µg/mL) | 390 µM (≈ 155 µg/mL) | 390 µM (≈ 155 µg/mL) | 250 µM (≈ 99.6 µg/mL) | 130 µM (≈ 51.8 µg/mL) | 250 µM (≈ 99.6 µg/mL) | 250 µM (≈ 99.6 µg/mL) | 250 µM (≈ 99.6 µg/mL) | 390 µM (≈ 155 µg/mL) | COc1cc(Cc2n[nH]c(=O)n2C(C)(C)C)c(S(=O)(=O)N(C)C)cc1OC | 250 µM (≈ 99.6 µg/mL) | 380 µM (≈ 151 µg/mL) | 250 µM (≈ 99.6 µg/mL) | 250 µM (≈ 99.6 µg/mL) | 380 µM (≈ 151 µg/mL) | 380 µM (≈ 151 µg/mL) | 780 µM (≈ 311 µg/mL) | 250 µM (≈ 99.6 µg/mL) | 390 µM (≈ 155 µg/mL) | MBC [21]: 250 µM (≈ 99.6 µg/mL); MBC [22]: 390 µM (≈ 155 µg/mL); MIC [23]: 250 µM (≈ 99.6 µg/mL); MBC [24]: 390 µM (≈ 155 µg/mL); MIC [25]: 30 µM (≈ 12 µg/mL); MIC [26]: 250 µM (≈ 99.6 µg/mL); MIC [27]: 250 µM (≈ 99.6 µg/mL); MFC [28]: 380 µM (≈ 151 µg/mL); MBC [29]: 250 µM (≈ 99.6 µg/mL); MFC [30]: 380 µM (≈ 151 µg/mL); MIC [31]: 130 µM (≈ 51.8 µg/mL); MBC [32]: 390 µM (≈ 155 µg/mL)
